Key:
Assay type in all cases: functional
[1] = tested on: Trichinella spiralis; assay: Antitrichinellosis activity against Trichinella spiralis larvae at 200 ug/ml after 24 hrs by Campbell's method
In short: (§1)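 Encapsulated T. spiralis larvae were held at 150 per 1 ml physiological solution with compound dissolved in DMSO–water. Incubation was at 37 °C in a humid thermostatted chamber. Larval vitality was scored by stereomicroscope at 24 and 48 h after treatment.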

[2] = tested on: Trichinella spiralis; assay: Antitrichinellosis activity against Trichinella spiralis larvae at 100 ug/ml after 24 hrs by Campbell's method; in short: as §1
[3] = tested on: Trichinella spiralis; assay: Antitrichinellosis activity against Trichinella spiralis larvae at 50 ug/ml after 48 hrs by Campbell's method; in short: as §1
[4] = tested on: Trichinella spiralis; assay: Antitrichinellosis activity against Trichinella spiralis larvae at 50 ug/ml after 24 hrs by Campbell's method; in short: as §1
[5] = tested on: Trichinella spiralis; assay: Antitrichinellosis activity against Trichinella spiralis intestinal phase larvae in mouse at 100 mg/kg, po after 3 days
In short: (§2)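 White immature mice each infected with 150 Trichinella larvae, five mice per group. Oral dosing by thin metallic probe into the oesophagus as DMSO solution, once daily for 3 days starting on day 3 after infection. Controls were untreated mice and mice given albendazole at 100 mg/kg. Read-out was microscopic examination of small-intestine contents after autopsy for larvae.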

[6] = tested on: Trichinella spiralis; assay: Antitrichinellosis activity against Trichinella spiralis larvae at 200 ug/ml after 48 hrs by Campbell's method; in short: as §1
[7] = tested on: Trichinella spiralis; assay: Antitrichinellosis activity against Trichinella spiralis larvae at 100 ug/ml after 48 hrs by Campbell's method; in short: as §1
[8] = tested on: Trichinella spiralis; assay: Antitrichinellosis activity against Trichinella spiralis intestinal phase larvae in mouse at 50 mg/kg, po after 3 days; in short: as §2

SMILES	Efficacy [1] [%]	Efficacy [2] [%]	Efficacy [3] [%]	Efficacy [4] [%]	Efficacy [5] [%]	Efficacy [6] [%]	Efficacy [7] [%]	Efficacy [8] [%]
CCCSc1ccc2[nH]c(NC(=O)OC)nc2c1 [ALBENDAZOLE]	13.3	10.7	14.8	10.6	100	17.4	15.1	
Cn1c(Nc2nc3ccccc3[nH]2)nc2ccccc21	30.2	13.5	17.2	9.1		58.3	28.3	
CCCn1c(Nc2nc3ccccc3[nH]2)nc2ccccc21	67.7	17.6	20	12		78	34.5	
CCCn1c(Nc2nc3ccccc3n2CC)nc2ccccc21	96	84	46	42	100	100	92.1	100
CCCn1c(Nc2nc3ccccc3n2CCC)nc2ccccc21	100	81.2	58.6	45.9	100	100	95.3	100
CCCn1c(Nc2nc3ccccc3n2C)nc2ccccc21	80	73.8	43.4	33.3		88.4	80	
CCn1c(Nc2nc3ccccc3[nH]2)nc2ccccc21	38.2	20	25.3	15.7		65	38.6	
Cn1c(Nc2nc3ccccc3n2C)nc2ccccc21	45.7	17.3	14	8.8		67.9	18.3	
CCn1c(Nc2nc3ccccc3n2CC)nc2ccccc21	94	92	66.3	45.8	100	98	97.5	100
CCn1c(Nc2nc3ccccc3n2C)nc2ccccc21	76.3	65.7	65.3	35.3		84	73	

From ChEMBL document CHEMBL1140685, “Synthesis and antitrichinellosis activity of some bis(benzimidazol-2-yl)amines” (2007)
